Test results from ChEMBL document CHEMBL2021777 (J Med Chem, 2012).
Activity calls are given as the source filed them. No cut-off for these calls is given here.

Tests used:
[1] = test system: Mus musculus; experiment: Antidepressant activity in BALB/cJ mouse assessed as decrease in immobility at 10 mg/kg, po administered 30 mins prior to testing measured for 6 mins by forced swim test; format: functional, organism-based; design: dose 10 mg/kg
Summary of the method: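 Male BALB/cJ mice, 8−10 weeks old, housed four per cage on a 12 h light−dark cycle. Drug in injectable water was given by oral gavage (10 mL/kg). After 30 min, each mouse was placed in a glass cylinder with 12 cm of ~23 °C water, and floating immobility was timed over a 6 min trial. Analysis was by ANOVA with Fisher's PLSD post hoc test.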

[2] = target: Histamine H3 receptor (Homo sapiens) (UniProt Q9Y5N1); experiment: Displacement of [3H]alpha-methylhistamine from H3 histamine receptor at 10 uM
[3] = target: Histamine H4 receptor (Homo sapiens) (UniProt Q9H3N8); experiment: Displacement of [3H]Histamine from H4 histamine receptor at 10 uM
[4] = target: Muscarinic acetylcholine receptor M1 (Homo sapiens) (UniProt P11229); experiment: Displacement of [3H]QNB from M1 receptor at 10 uM
[5] = target: Sodium-dependent noradrenaline transporter (Homo sapiens) (UniProt P23975); experiment: Displacement of [3H]Nisoxetine from NET at 10 uM
[6] = test system: Plasma; experiment: Plasma protein binding in human at 10 uM; format: ADME, cell-free
Summary of the method: (§1)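 Binding measured at 10 μM in human plasma and CD-1 mouse plasma; reported as mean percent bound.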

[7] = test system: Plasma; experiment: Plasma protein binding in CD1 mouse at 10 uM; format: ADME, cell-free; summary of the method: as §1
[8] = test system: Brain; experiment: Half life in CD1 mouse brain at 5 mg/kg, po; format: ADME, organism-based; design: dose 5 mg/kg, route oral; conditions: in vivo
Summary of the method: (§2)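 Male CD-1 mice given a single oral gavage dose of 5 mg/kg; plasma and brain concentrations measured over time to derive half-lives, Cmax and Tmax.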

[9] = test system: Plasma; experiment: Half life in CD1 mouse plasma at 5 mg/kg, po; format: ADME, organism-based; design: dose 5 mg/kg, route oral; conditions: in vivo; summary of the method: as §2
[10] = Cmax in CD1 mouse brain at 5 mg/kg, po at 30 mins; format: ADME, organism-based; design: dose 5 mg/kg, route oral
Summary of the method: (§3)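 Male CD-1 mice received a single oral gavage dose of 5 mg/kg. Drug levels were measured in brain and plasma over time; Cmax and Tmax were taken from the concentration−time profiles.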

[11] = test system: Plasma; experiment: Cmax in CD1 mouse plasma at 5 mg/kg, po at 10 mins; format: ADME, organism-based; design: dose 5 mg/kg, route oral; conditions: in vivo; summary of the method: as §3
[12] = test system: Plasma; experiment: Tmax in CD1 mouse plasma at 5 mg/kg, po; format: ADME, organism-based; design: dose 5 mg/kg, route oral; conditions: in vivo; summary of the method: as §2
[13] = test system: Nucleic Acid; experiment: Ratio of drug level in brain to plasma in CD1 mouse at 5 mg/kg, po; format: ADME, organism-based; design: dose 5 mg/kg, route oral
Summary of the method: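 Male CD-1 mice, single 5 mg/kg oral gavage dose; brain-to-plasma ratio calculated as Cmax-brain/Cmax-plasma.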

Chain of Sodium-dependent noradrenaline transporter (Homo sapiens) (P23975 whole entry): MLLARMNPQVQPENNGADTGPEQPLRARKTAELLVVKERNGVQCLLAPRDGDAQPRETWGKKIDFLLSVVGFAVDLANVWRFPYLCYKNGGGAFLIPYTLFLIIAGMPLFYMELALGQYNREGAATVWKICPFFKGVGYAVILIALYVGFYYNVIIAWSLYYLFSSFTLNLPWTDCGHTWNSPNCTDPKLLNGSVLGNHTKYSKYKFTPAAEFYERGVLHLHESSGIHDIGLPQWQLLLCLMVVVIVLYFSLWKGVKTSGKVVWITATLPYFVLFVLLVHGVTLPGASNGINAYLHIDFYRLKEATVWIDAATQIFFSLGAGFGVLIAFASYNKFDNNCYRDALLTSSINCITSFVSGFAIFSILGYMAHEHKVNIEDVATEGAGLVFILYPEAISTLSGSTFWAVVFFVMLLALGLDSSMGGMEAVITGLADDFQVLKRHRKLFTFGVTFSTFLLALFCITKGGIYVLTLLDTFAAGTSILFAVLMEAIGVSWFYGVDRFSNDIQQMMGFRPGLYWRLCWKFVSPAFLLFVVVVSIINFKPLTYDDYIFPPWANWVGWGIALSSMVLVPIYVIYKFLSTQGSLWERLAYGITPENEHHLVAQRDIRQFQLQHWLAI
Chain of Muscarinic acetylcholine receptor M1 (Homo sapiens) (P11229 whole entry): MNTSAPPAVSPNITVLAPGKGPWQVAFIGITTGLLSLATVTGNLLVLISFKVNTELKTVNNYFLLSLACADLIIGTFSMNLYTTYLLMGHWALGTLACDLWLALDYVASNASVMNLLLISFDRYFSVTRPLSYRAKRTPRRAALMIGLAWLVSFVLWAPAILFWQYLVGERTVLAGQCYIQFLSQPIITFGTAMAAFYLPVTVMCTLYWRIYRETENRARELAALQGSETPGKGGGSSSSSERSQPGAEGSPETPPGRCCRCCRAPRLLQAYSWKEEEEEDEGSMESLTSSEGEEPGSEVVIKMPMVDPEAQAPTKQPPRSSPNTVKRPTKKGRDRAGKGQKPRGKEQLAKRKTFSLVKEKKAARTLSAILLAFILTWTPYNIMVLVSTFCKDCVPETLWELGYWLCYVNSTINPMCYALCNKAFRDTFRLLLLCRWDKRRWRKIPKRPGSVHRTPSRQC
Chain of Histamine H4 receptor (Homo sapiens) (Q9H3N8 whole entry): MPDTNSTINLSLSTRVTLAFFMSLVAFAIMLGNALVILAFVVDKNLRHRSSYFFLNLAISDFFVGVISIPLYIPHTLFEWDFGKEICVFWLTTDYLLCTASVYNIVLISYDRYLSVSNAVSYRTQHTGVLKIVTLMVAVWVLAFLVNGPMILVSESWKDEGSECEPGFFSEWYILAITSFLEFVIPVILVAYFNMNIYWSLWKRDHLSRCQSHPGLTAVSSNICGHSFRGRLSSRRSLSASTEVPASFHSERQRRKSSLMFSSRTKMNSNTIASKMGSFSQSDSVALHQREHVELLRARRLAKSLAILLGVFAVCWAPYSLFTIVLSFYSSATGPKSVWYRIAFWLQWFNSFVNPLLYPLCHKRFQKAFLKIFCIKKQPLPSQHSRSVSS
Chain of Histamine H3 receptor (Homo sapiens) (Q9Y5N1 whole entry): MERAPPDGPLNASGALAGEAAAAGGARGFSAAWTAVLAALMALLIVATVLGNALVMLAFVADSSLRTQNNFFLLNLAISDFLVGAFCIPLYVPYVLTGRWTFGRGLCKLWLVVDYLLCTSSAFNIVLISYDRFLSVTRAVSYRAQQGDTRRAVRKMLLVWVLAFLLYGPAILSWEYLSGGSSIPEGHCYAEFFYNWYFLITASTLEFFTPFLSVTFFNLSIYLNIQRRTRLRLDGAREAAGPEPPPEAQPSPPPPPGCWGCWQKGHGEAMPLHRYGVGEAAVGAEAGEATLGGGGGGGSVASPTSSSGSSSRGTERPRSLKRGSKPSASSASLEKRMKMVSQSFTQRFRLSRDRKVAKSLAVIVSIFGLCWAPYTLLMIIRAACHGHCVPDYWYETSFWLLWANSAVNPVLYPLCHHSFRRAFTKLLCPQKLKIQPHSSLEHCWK

CNC(=O)OCC[C@H]1C[C@@H]1c1cncc(OC[C@@H]2CCN2)c1
Activity [1]: Active | inhibition [2]: 5.7% | inhibition [3]: -8% | inhibition [4]: 12.9% | inhibition [5]: 69.6% | PPB [6]: 8.4% | PPB [7]: 23.8%

COCC[C@H]1C[C@@H]1c1cncc(OC[C@@H]2CCN2)c1
inhibition [5]: -0.2% | t1/2 [8]: 2.5 h | t1/2 [9]: 2.4 h | Cmax [10]: 133 ng/mL | Cmax [11]: 359 ng/mL | Tmax [12]: 0.167 h | BPR [13]: 0.37
